Bioassay records as filed in PubChem BioAssay.
The list is not random: actives were taken first. Their share in the collection is about 2.9%.
S100A4 inh HTS = inhibitors of S100A4-myosin IIA peptide binding, primary screen, biochemical, fluorescence polarization, TAMRA-MyoIIA peptide | AID 652163, 2013 | hit rate 0.14% among 360,000 | inhibition, % at 10.7 µM | Protein S100-A4 (Homo sapiens), P26447;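 active = mean inhibition of at least 70% across replicates, with every replicate also reaching that level; inconclusive = mean inhibition reaches 70% but some replicates fall short; inactive = mean inhibition below 70%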
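Material: S100A4 monomer (human). Medium: Calcium-containing HEPES buffer, pH 7.2. Probe or stimulus: labelled myosin peptide probe, 5 nM. Compound dosing: one concentration per compound. Timing: polarization read 5 min after assay mix addition, stable 5–60 min. Benchmarks: DMSO as neutral control, TFP as positive control.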
DENV2 CPE = inhibitors of DENV2 cytopathic effect, primary screen, cell-based, plate reader, single concentration. DENV2-infected cells, cytopathic effect rescue. hit rate 1.7% among 350,000. CPE inhibition, % at 9.99 µM. AID 651640, 2012; in the data active = CPE inhibition above about 20%, passing the limit was not always enough; inconclusive = no clear call, values can overlap the other calls; tested in BHK-21 cells;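 note: 0% = median of neutral control wells and 100% = median of positive control wells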
CAL PDZ FP-1 = CAL PDZ peptide-binding inhibitors, primary screen, biochemical, fluorescence polarization, Cer-tagged CAL PDZ, HTS; AID 504414, 2011; hit rate 0.02% among 330,000; purified CAL PDZ, TMR-peptide fluorescence polarization, 1 h; inhibition, % at 20 µM;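 active = highest replicate inhibition of at least 40%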;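 note: plate controls were DMSO neutral control wells for no effect and unlabeled competitor peptide control wells for full effect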
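material = purified tagged CAL PDZ domain construct (CerCALP) | compound dosing = 20 µM, one dose | times = 1 h at RT | measured by = fluorescence polarization from S- and P-plane intensities, G-factor corrected | read-out = inhibition from polarization loss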
SIRT5 block = SIRT5 desuccinylase inhibitors, primary screen, biochemical, fluorescence imaging, single point, set 5. NAD-dependent protein deacylase sirtuin-5, mitochondrial (Homo sapiens), Q9NXA8. hit rate 1.1% among 330,000. inhibition, % at 15 µM. AID 652115, 2013. Purified SirT5, succinyl-peptide AMC, trypsin-coupled fluorescence; in the data active = inhibition above about 15%; inconclusive = no clear call, values can overlap the other calls
CAL PDZ FP-2 = untagged CAL PDZ binding inhibitors, primary screen, biochemical, fluorescence polarization, HTS | inhibition, % at 24.9 µM | hit rate 0.92% among 300,000 | purified CAL PDZ, TMR-peptide fluorescence polarization, 1 h | Golgi-associated PDZ and coiled-coil motif-containing protein (Homo sapiens), Q9HD26 | AID 602252, 2012;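 active = mean inhibition of at least 30% with at least half of replicates also reaching 30%; inconclusive = no clear call, values can overlap the other calls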;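 note: 0% = DMSO neutral control and 100% = excess unlabeled competitor peptide PRC23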
ERAP1 HTS inh = human ERAP1 aminopeptidase inhibitors, primary screen, biochemical, single point, plate reader; hit rate 0.15% among 340,000; recombinant ERAP1, Leu-AMC fluorescence, 60 min; Endoplasmic reticulum aminopeptidase 1 (Homo sapiens), Q9NZ08; inhibition, % at 10.7 µM;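 active = mean replicate inhibition of at least 30%, or all replicates individually reaching that 30% level; inactive = mean below 30% and not every replicate reaching it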;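 note: 0% = neutral control wells and 100% = L-leucinethiol positive control wells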
Target sequence (Q9NZ08 whole entry, looked up): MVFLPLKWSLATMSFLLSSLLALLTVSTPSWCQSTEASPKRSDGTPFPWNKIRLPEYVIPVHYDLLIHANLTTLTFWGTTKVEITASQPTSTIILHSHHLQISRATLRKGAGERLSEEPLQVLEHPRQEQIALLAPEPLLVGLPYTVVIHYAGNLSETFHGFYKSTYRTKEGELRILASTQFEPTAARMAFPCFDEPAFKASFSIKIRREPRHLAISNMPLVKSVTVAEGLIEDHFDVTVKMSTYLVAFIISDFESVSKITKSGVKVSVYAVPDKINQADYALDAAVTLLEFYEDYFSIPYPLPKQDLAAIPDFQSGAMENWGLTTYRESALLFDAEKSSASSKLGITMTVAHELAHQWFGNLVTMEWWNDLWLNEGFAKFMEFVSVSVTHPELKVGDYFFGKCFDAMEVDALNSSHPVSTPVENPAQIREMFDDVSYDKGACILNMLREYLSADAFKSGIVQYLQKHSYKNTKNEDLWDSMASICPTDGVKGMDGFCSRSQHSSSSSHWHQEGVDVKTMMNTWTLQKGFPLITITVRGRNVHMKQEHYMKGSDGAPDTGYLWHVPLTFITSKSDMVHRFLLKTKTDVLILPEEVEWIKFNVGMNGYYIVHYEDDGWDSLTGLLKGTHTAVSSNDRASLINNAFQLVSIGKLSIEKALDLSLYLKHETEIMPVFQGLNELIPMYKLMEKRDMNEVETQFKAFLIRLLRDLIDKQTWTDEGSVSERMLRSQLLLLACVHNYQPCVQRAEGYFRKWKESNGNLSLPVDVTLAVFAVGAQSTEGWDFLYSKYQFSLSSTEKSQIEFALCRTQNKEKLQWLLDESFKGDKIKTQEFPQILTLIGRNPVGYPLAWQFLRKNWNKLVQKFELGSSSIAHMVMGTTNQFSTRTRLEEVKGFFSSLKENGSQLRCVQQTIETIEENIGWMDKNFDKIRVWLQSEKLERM
Starred values were filed as active, the others as inactive; ? = inconclusive; · = not tested or not shown.

SMILES	S100A4 inh HTS	DENV2 CPE	CAL PDZ FP-1	SIRT5 block	CAL PDZ FP-2	ERAP1 HTS inh
O=C(C[C@H]1C=C[C@H](NC(=O)Nc2ccccc2F)[C@@H](CO)O1)NCc1ccc(F)cc1	-2	-1	·	-12	·	-3
CC(=O)N1c2ccc(S(=O)(=O)NCCC(=O)N3CCCC(C)C3)cc2CC1C (centres undefined)	0	35*	-2	2	-4	1
COc1cc(S(=O)(=O)NCc2ccncc2)c(OC)cc1Br	-2	28*	-2	-1	-1	-3
C[C@H](CO)N1C[C@H](C)[C@@H](CN(C)C(=O)NC2CCCCC2)Oc2c(NC(=O)c3ccc(-c4nccs4)cc3)cccc2C1=O	8	-5	·	-1	·	1
CN(C)CC(=O)NC[C@H]1N[C@@H](CO)[C@H]1c1ccc(-c2cccc(C#N)c2)cc1	12	25*	·	-4	·	-3
Nc1c(C(=O)c2ccccc2)sc2nsc(SCCN3CCCC3)c12	1	57*	0	2	·	·
C[C@H]1CN([C@@H](C)CO)S(=O)(=O)c2ccc(C#CC(C)(C)O)cc2O[C@H]1CN(C)Cc1ccccc1	12	15	·	-4	·	2
CN(C)CC(=O)N[C@@H]1CC[C@@H](CC(=O)O)O[C@H]1CO	?	7	·	5	·	2
CC(C)CC#Cc1ccc2c(c1)O[C@H](CN(C)C(=O)Nc1ccccc1F)[C@H](C)CN([C@H](C)CO)S2(=O)=O	-8	32*	·	18*	·	0
C[C@@H]1CN([C@H](C)CO)C(=O)Cc2cc(NC(=O)Cc3cn(C)c4ccccc34)ccc2O[C@@H]1CN(C)C(=O)Nc1ccc(F)cc1	-7	6	·	0	·	-1
COc1ccc(CCNC(=O)COC(=O)CCC(=O)c2cccs2)cc1OC	-5	1	0	·	-1	-1
C[C@H](O)C#Cc1ccc2c(c1)O[C@@H](CN(C)C(=O)CC1CC1)[C@@H](C)CN([C@H](C)CO)S2(=O)=O	2	1	·	1	·	1
Cc1ccc(S(=O)(=O)Nc2ccc3c(c2)C(=O)N([C@@H](C)CO)C[C@@H](C)[C@@H](CN(C)C)OCCCC[C@@H](C)O3)cc1	-11	?	·	0	·	-2
COc1ccc(S(=O)(=O)N(C)C[C@H]2OCCCC[C@H](C)Oc3ccc(NS(=O)(=O)c4c(C)noc4C)cc3C(=O)N([C@H](C)CO)C[C@@H]2C)cc1	-14	5	·	4	·	-2
C[C@H]1CN([C@@H](C)CO)S(=O)(=O)c2ccc(C3=CCCCC3)cc2O[C@H]1CN(C)Cc1ccccc1	100*	8	·	6	·	3
O=C(CCN1CCCCC1)N[C@H]1CC[C@@H](CCn2cc(-c3ccc(F)cc3)nn2)O[C@H]1CO	9	11	·	23*	·	-2
C[C@@H](NC(=O)C[C@@H]1CC[C@H]2[C@@H](COC[C@H](O)CN2C(=O)Nc2ccccc2)O1)c1ccccc1	-1	113*	·	0	·	0
Cc1ccc(S(=O)(=O)N(C)C[C@@H]2OCCCC[C@H](C)Oc3ccc(NS(=O)(=O)c4c(C)noc4C)cc3C(=O)N([C@@H](C)CO)C[C@@H]2C)cc1	-1	81*	·	13	·	-2
CC1CCC2(CC1)NC(=O)N(CC(=O)Nc1ccc(N3CCOCC3)cc1)C2=O (centres undefined)	-5	-5	-2	-5	-6	4
C[C@@H]1CN([C@H](C)CO)S(=O)(=O)c2ccc(C3=CCCCC3)cc2O[C@@H]1CN(C)Cc1ccccc1	79*	19	·	7	·	3
COc1cccc(NC(=O)c2ccc3c(c2)OCCO3)c1	-1	1	0	0	-5	-1
O=C(COC(=O)CCSc1ccccc1)Nc1cc(F)ccc1F	0	-6	0	1	46*	2
Cc1noc(C)c1S(=O)(=O)Nc1ccc2c(c1)CC(=O)N([C@H](C)CO)C[C@H](C)[C@@H](CN(C)C(=O)Nc1ccc3c(c1)OCO3)O2	·	-6	·	·	·	·
CSCC[C@H](NC(=O)OC(C)(C)C)C(=O)N1CCC(C(=O)N[C@@H](C)C(=O)NC(C)c2ccccc2)CC1 (some centres undefined)	0	8	1	·	1	·
O=C(Cc1ccccc1)N1CC2(C1)[C@H](c1ccccc1)[C@@H](CO)N2S(=O)(=O)Cc1ccccc1	11	33*	·	1	·	-5
SMILES	S100A4 inh HTS	DENV2 CPE	CAL PDZ FP-1	SIRT5 block	CAL PDZ FP-2	ERAP1 HTS inh
C[C@H](CO)N1C[C@H](C)[C@H](CN(C)Cc2ccc(C(=O)O)cc2)OCCCC[C@H](C)Oc2ccc(NC(=O)Nc3ccc4c(c3)OCO4)cc2C1=O	5	-4	·	-4	·	-3
O=C(c1ccncc1)N1C[C@@H]2[C@H](c3ccccc31)[C@H](CO)N2C(=O)Nc1ccccc1Cl	0	15	·	-1	·	2
CS(=O)(=O)Nc1ccc2c(c1)[C@H]1C[C@H](CC(=O)NCc3cccc(F)c3)O[C@H](CO)[C@H]1O2	4	-9	·	-5	·	-1
C/C=C/c1ccc2c(c1)O[C@H](CN(C)Cc1ccc(F)cc1)[C@@H](C)CN([C@H](C)CO)S2(=O)=O	6	3	·	0	·	-4
C/C=C/c1ccc([C@@H]2[C@H](CO)N(CC3CCCC3)C23CN(S(=O)(=O)CC)C3)cc1	-2	-6	·	5	·	0
Cn1c(=O)n(C)c2cc(N3CCOCC3)c(NC(=O)c3ccc(F)cc3)cc21	4	42*	0	-1	·	0
O=C(c1ccccc1)N1[C@H](CO)[C@@H](c2ccccc2)C12CN(Cc1nccs1)C2	4	27*	·	0	·	-1
